Reference: ChEMBL document CHEMBL1938313, “Influence of the skeleton on the cytotoxicity of flavonoids” (Bioorg Med Chem, 2012)

What was measured:
[1] = tested on: KB; assay: Cytotoxicity against human KB cells assessed as growth inhibition at 10 '-6 M after 72 hrs by MTS assay; format: functional; settings: read-out: GI
Outline: (§1)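 Cells seeded at 600 per well, dosed 24 h later from DMSO stocks over 0.5 nM–10 µM (DMSO 1% final in controls). KB was grown in D-MEM with 10% fetal calf serum; HL60 in complete RPMI. After 72 h, MTS was added for 3 h at 37 °C and A490 read. Inhibition % = (1 − OD treated/OD control) × 100, in triplicate; IC50 runs were in duplicate.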

[2] = species on record: Ovis aries; assay: Inhibition of sheep brain tubulin polymerization at 2 x 10 '-5 M after 10 mins by turbidimetry
Outline: (§2)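 Microtubule protein was purified from sheep brain by two assembly/disassembly cycles (37 °C/0 °C) in 100 mM MES pH 6.6, 1 mM EGTA, 0.5 mM MgCl2. Compound in DMSO (1 µL) was added to 150 µL microtubule solution, incubated 10 min at 37 °C then 5 min at 0 °C, and turbidity read at 350 nm. Single tests were at ~2 × 10^-5 M; IC50 was also expressed relative to deoxypodophyllotoxin IC50.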

[3] = tested on: KB; assay: Cytotoxicity against human KB cells after 72 hrs by MTS assay; format: functional, cell-based; outline: as §1
[4] = tested on: HL-60; assay: Cytotoxicity against human HL60 cells after 72 hrs by MTS assay; format: functional, cell-based; settings: HL-60, 72 h; outline: as §1
[5] = tested on: HL-60; assay: Induction of apoptosis in human HL60 cells assessed as viable cells at 100 nM after 24 hrs using annexin-V-PE/7-AAD staining by flow cytometry analysis (reference value: 90.8 %); format: functional; settings: HL-60, 24 h, read-out: Activity
[6] = tested on: HL-60; assay: Induction of apoptosis in human HL60 cells assessed as early apoptotic cells at 100 nM after 24 hrs using annexin-V-PE/7-AAD staining by flow cytometry analysis (reference value: 7.5 %); format: functional
[7] = tested on: HL-60; assay: Induction of apoptosis in human HL60 cells assessed as late apoptotic cells at 100 nM after 24 hrs using annexin-V-PE/7-AAD staining by flow cytometry analysis (reference value: 0.8 %); format: functional
[8] = tested on: HL-60; assay: Induction of apoptosis in human HL60 cells assessed as viable cells at 100 nM after 48 hrs using annexin-V-PE/7-AAD staining by flow cytometry analysis (reference value: 83.9 %); format: functional; settings: HL-60, 48 h, read-out: Activity
[9] = tested on: HL-60; assay: Induction of apoptosis in human HL60 cells assessed as early apoptotic cells at 100 nM after 48 hrs using annexin-V-PE/7-AAD staining by flow cytometry analysis (reference value: 14.7 %); format: functional
[10] = tested on: HL-60; assay: Induction of apoptosis in human HL60 cells assessed as late apoptotic cells at 100 nM after 48 hrs using annexin-V-PE/7-AAD staining by flow cytometry analysis (reference value: 0.6 %); format: functional
[11] = tested on: HL-60; assay: Cell cycle arrest in human HL60 cells assessed as accumulation at Sub G1 phase at 100 nM after 24 hrs by propidium iodide based flow cytometry analysis (reference value: 2.3 %); format: functional
[12] = tested on: HL-60; assay: Cell cycle arrest in human HL60 cells assessed as accumulation at G0/G1 phase at 100 nM after 24 hrs by propidium iodide based flow cytometry analysis (reference value: 50.6 %); format: functional
[13] = tested on: HL-60; assay: Cell cycle arrest in human HL60 cells assessed as accumulation at S phase at 100 nM after 24 hrs by propidium iodide based flow cytometry analysis (reference value: 22.3 %); format: functional
[14] = tested on: HL-60; assay: Cell cycle arrest in human HL60 cells assessed as accumulation at G2/M phase at 100 nM after 24 hrs by propidium iodide based flow cytometry analysis (reference value: 24.8 %); format: functional
[15] = tested on: HL-60; assay: Cell cycle arrest in human HL60 cells assessed as accumulation at Sub G1 phase at 100 nM after 48 hrs by propidium iodide based flow cytometry analysis (reference value: 4 %); format: functional
[16] = tested on: HL-60; assay: Cell cycle arrest in human HL60 cells assessed as accumulation at G0/G1 phase at 100 nM after 48 hrs by propidium iodide based flow cytometry analysis (reference value: 51.2 %); format: functional
[17] = tested on: HL-60; assay: Cell cycle arrest in human HL60 cells assessed as accumulation at S phase at 100 nM after 48 hrs by propidium iodide based flow cytometry analysis (reference value: 20.9 %); format: functional
[18] = tested on: HL-60; assay: Cell cycle arrest in human HL60 cells assessed as accumulation at G2/M phase at 100 nM after 48 hrs by propidium iodide based flow cytometry analysis (reference value: 23.9 %); format: functional
[19] = Inhibition of sheep brain tubulin polymerization after 10 mins by turbidimetry analysis; set-up: species or system Ovis aries; outline: as §2
[20] = species on record: Ovis aries; assay: Ratio of compound IC50 to DPPT IC50 for sheep brain tubulin; outline: as §2
[21] = tested on: HL-60; assay: Cell cycle arrest in human HL60 cells assessed as accumulation at Sub G1 phase at 20 nM after 24 hrs by propidium iodide based flow cytometry analysis (reference value: 2.3 %); format: functional
[22] = tested on: HL-60; assay: Cell cycle arrest in human HL60 cells assessed as accumulation at G0/G1 phase at 20 nM after 24 hrs by propidium iodide based flow cytometry analysis (reference value: 50.6 %); format: functional
[23] = tested on: HL-60; assay: Cell cycle arrest in human HL60 cells assessed as accumulation at S phase at 20 nM after 24 hrs by propidium iodide based flow cytometry analysis (reference value: 22.3 %); format: functional
[24] = tested on: HL-60; assay: Cell cycle arrest in human HL60 cells assessed as accumulation at G2/M phase at 20 nM after 24 hrs by propidium iodide based flow cytometry analysis (reference value: 24.8 %); format: functional
[25] = tested on: HL-60; assay: Cell cycle arrest in human HL60 cells assessed as accumulation at Sub G1 phase at 20 nM after 48 hrs by propidium iodide based flow cytometry analysis (reference value: 4 %); format: functional
[26] = tested on: HL-60; assay: Cell cycle arrest in human HL60 cells assessed as accumulation at G0/G1 phase at 20 nM after 48 hrs by propidium iodide based flow cytometry analysis (reference value: 51.2 %); format: functional
[27] = tested on: HL-60; assay: Cell cycle arrest in human HL60 cells assessed as accumulation at S phase at 20 nM after 48 hrs by propidium iodide based flow cytometry analysis (reference value: 20.9 %); format: functional
[28] = tested on: HL-60; assay: Cell cycle arrest in human HL60 cells assessed as accumulation at G2/M phase at 20 nM after 48 hrs by propidium iodide based flow cytometry analysis (reference value: 23.9 %); format: functional
[29] = tested on: HL-60; assay: Cytotoxicity against human HL60 cells assessed as growth inhibition after 72 hrs by MTS assay; settings: HL-60, 72 h

## COc1cc(OC)c(/C=C2\Oc3c(cc(OC)c(OC)c3OC)C2=O)cc1N
[1]
  inhibition of growth at 1 µM: 0%
[2]
  inhibition: 12%

## COc1ccc(/C=C2\Oc3c(cc(OC)c(OC)c3OC)C2=O)cc1N
[1]
  inhibition of growth at 1 µM: 98%
[3]
  IC50: 0.4 µM
[4]
  IC50: 0.18 µM
[2]
  inhibition: 33%
[5]
  viability at 0.1 µM: 85.4%
[6]
  Activity: 12.1%
[7]
  Activity: 1.5%
[8]
  viability at 0.1 µM: 81.7%
[9]
  Activity: 16.4%
[10]
  Activity: 1.1%
[11]
  Activity: 13.9%
[12]
  Activity: 39%
[13]
  Activity: 18.7%
[14]
  Activity: 28.4%
[15]
  Activity: 14%
[16]
  Activity: 42.6%
[17]
  Activity: 22.5%
[18]
  Activity: 20.8%

## COc1ccc(-c2coc3c(OC)c(OC)c(OC)c(O)c3c2=O)cc1N
[1]
  inhibition of growth at 1 µM: 0%

## COc1ccc(-c2oc3c(OC)c(OC)c(OC)c(O)c3c(=O)c2OC)cc1N
[1]
  inhibition of growth at 1 µM: 99%
[4]
  IC50: 0.055 µM
[19]
  IC50: 9 µM
[20]
  Ratio IC50: 4
[5]
  viability at 0.1 µM: 74.2%
[6]
  Activity: 22.8%
[7]
  Activity: 2.1%
[8]
  viability at 0.1 µM: 56.3%
[9]
  Activity: 41%
[10]
  Activity: 1.9%
[11]
  Activity: 8.9%
[12]
  Activity: 40.3%
[13]
  Activity: 17.5%
[14]
  Activity: 33.3%
[15]
  Activity: 19.1%
[16]
  Activity: 33.1%
[17]
  Activity: 26.5%
[18]
  Activity: 21.3%

## COc1ccc(-c2oc3c(OC)c(OC)c(OC)c(OC)c3c(=O)c2OC)cc1N
[1]
  inhibition of growth at 1 µM: 17%

## COc1ccc(/C=C2\Oc3c(cc(OC)c(OC)c3OC)C2=O)cc1[N+](=O)[O-]
[1]
  inhibition of growth at 1 µM: 0%
[2]
  inhibition: 12%

## COc1ccc(/C=C/C(=O)c2c(O)c(OC)c(OC)c(OC)c2OC)cc1N
[1]
  inhibition of growth at 1 µM: 11%

## COc1cc([C@@H]2c3cc4c(cc3C[C@H]3COC(=O)[C@@H]32)OCO4)cc(OC)c1OC [DESOXYPODOPHYLLOTOXIN]
[21]
  Activity: 7.7%
[22]
  Activity: 25.2%
[23]
  Activity: 9.5%
[24]
  Activity: 57.6%
[25]
  Activity: 34.1%
[26]
  Activity: 23.5%
[27]
  Activity: 37.7%
[28]
  Activity: 29.8%

## COc1ccc(/C=C2\Oc3c(OC)c(O)c(OC)c(OC)c3C2=O)cc1N
[1]
  inhibition of growth at 1 µM: 0%

## COc1ccc(/C=C2\Oc3c(OC)c(OC)c(OC)c(OC)c3C2=O)cc1N
[1]
  inhibition of growth at 1 µM: 0%

## COc1ccc(-c2coc3c(OC)c(OC)c(OC)c(O)c3c2=O)cc1[N+](=O)[O-]
[1]
  inhibition of growth at 1 µM: 18%

## COc1cccc2c1C(=O)c1c(O)c3c(c(O)c1C2=O)C[C@@](O)(C(=O)CO)C[C@@H]3O[C@H]1C[C@H](N)[C@H](O)[C@H](C)O1 [DOXORUBICIN]
[5]
  viability at 0.1 µM: 81%
[6]
  Activity: 17.8%
[7]
  Activity: 0.9%
[8]
  viability at 0.1 µM: 29.8%
[9]
  Activity: 68%
[10]
  Activity: 1.9%

## COc1ccc(/C=C2\Oc3c(cc(OC)c(OC)c3OC)C2=O)c(O)c1O
[19]
  IC50: 8.6 µM
[20]
  Ratio IC50: 4
[5]
  viability at 0.1 µM: 84.1%
[6]
  Activity: 12.9%
[7]
  Activity: 1.9%
[8]
  viability at 0.1 µM: 77.1%
[9]
  Activity: 21.1%
[10]
  Activity: 0.8%
[11]
  Activity: 14%
[12]
  Activity: 9.8%
[13]
  Activity: 23.7%
[14]
  Activity: 52.5%
[15]
  Activity: 23.2%
[16]
  Activity: 31.4%
[17]
  Activity: 28.2%
[18]
  Activity: 17.2%
[29]
  IC50: 100 µM

## COc1ccc(/C=C2\Oc3c(OC)c(OC)c(OC)c(O)c3C2=O)cc1[N+](=O)[O-]
[1]
  inhibition of growth at 1 µM: 0%

## COc1ccc(-c2oc3c(OC)c(OC)c(OC)cc3c(=O)c2OC)cc1N
[1]
  inhibition of growth at 1 µM: 84%

## COc1ccc(C2COc3c(OC)c(OC)c(OC)c(O)c3C2=O)cc1N (configuration not stated)
[1]
  inhibition of growth at 1 µM: 4%

## COc1cc(OC)c(/C=C2\Oc3c(OC)c(OC)c(OC)c(O)c3C2=O)cc1N
[1]
  inhibition of growth at 1 µM: 0%

## COc1ccc(-c2cc(=O)c3c(O)c(OC)c(OC)c(OC)c3o2)cc1N
[1]
  inhibition of growth at 1 µM: 96%

## COc1ccc(/C=C2\Oc3c(OC)c(OC)c(OC)c(O)c3C2=O)cc1N
[1]
  inhibition of growth at 1 µM: 0%

## COc1ccc(/C=C2\Oc3c(cc(OC)c(OC)c3OC)C2=O)cc1O
[1]
  inhibition of growth at 1 µM: 100%
[3]
  IC50: 0.11 µM
[4]
  IC50: 0.12 µM
[2]
  inhibition: 21%
[5]
  viability at 0.1 µM: 81.1%
[6]
  Activity: 16.8%
[7]
  Activity: 1.1%
[8]
  viability at 0.1 µM: 73.3%
[9]
  Activity: 24.9%
[10]
  Activity: 1.1%
[11]
  Activity: 14.4%
[12]
  Activity: 40.3%
[13]
  Activity: 20.6%
[14]
  Activity: 24.7%
[15]
  Activity: 21.1%
[16]
  Activity: 35.1%
[17]
  Activity: 25.6%
[18]
  Activity: 18.2%

## COc1ccc(-c2cc(=O)c3c(OC)c(OC)c(OC)c(OC)c3o2)cc1N
[1]
  inhibition of growth at 1 µM: 6%
